ChEMBL document CHEMBL1154735, “A strategy to minimize reactive metabolite formation: discovery of (S)-4-(1-cyclopropyl-2-methoxyethyl)-6-[6-(difluoromethoxy)-2,5-dimethylpyridin-3-ylamino]-5-oxo-4,5-dihydropyrazine-2-carbonitrile as a potent, orally bioavailable corticotropin-releasing factor-1 receptor antagonist” (J Med Chem, 2009)
Values after ≈ are worked out from the molar mass of the structure shown.

Tests used:
[1] = biological target: T1, Corticotropin-releasing factor receptor 1 (Rattus norvegicus, UniProt P35353); test: Displacement of [125I]Tyr-o-CRF from CRF1 receptor in rat frontal cortex homogenate by binding titration assay; type: tissue-based
T1 sequence (P35353 whole entry): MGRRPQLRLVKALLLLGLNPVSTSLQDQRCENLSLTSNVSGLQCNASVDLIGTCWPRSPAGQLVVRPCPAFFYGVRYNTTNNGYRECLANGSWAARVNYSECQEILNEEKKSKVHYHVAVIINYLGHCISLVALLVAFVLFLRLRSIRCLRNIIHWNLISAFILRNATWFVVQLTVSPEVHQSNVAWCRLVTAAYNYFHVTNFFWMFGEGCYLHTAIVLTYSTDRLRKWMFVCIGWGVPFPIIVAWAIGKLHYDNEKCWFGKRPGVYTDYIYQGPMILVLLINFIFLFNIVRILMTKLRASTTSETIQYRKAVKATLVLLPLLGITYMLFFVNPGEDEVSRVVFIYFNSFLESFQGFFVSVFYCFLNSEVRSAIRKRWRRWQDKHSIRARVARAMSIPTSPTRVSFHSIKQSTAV

[2] = Metabolic stability in human liver microsomes assessed as compound remaining at 3 uM after 10 mins by HPLC/UV/MS analysis; type: ADME, Microsome; conditions: read-out: Stability
[3] = Cmax in Sprague-Dawley rat at 10 mg/kg, po dosed as aqueous suspension of 1% polysorbate 80 in 0.5% methylcellulose after 2 to 4 hrs by LC/MS/MS analysis; type: ADME, organism-based; set-up: dose 10 mg/kg, route oral; conditions: in vivo
[4] = Oral bioavailability in Sprague-Dawley rat at 10 mg/kg dosed as aqueous suspension of 1% polysorbate 80 in 0.5% methylcellulose after 0.25 to 24 hrs by LC/MS/MS analysis; type: ADME, organism-based; conditions: in vivo
[5] = AUC in Sprague-Dawley rat at 10 mg/kg, po dosed as aqueous suspension of Labrafil M 1944CS/DMAC/polysorbate 80, 85:10:5 (v/v) after 0.25 to 24 hrs by LC/MS/MS analysis; type: ADME, organism-based; set-up: time 0.25-24 hr, dose 10 mg/kg, route oral; conditions: plasma
[6] = Aqueous solubility at pH 1; type: physicochemical
[7] = Metabolic stability in NADPH-fortified human liver microsomes assessed as parent compound remaining at 10 uM after 30 mins by HPLC/UV/MS analysis; type: ADME, Microsome; conditions: read-out: Stability
Summary of the method: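 Pooled rat or human liver microsomes 1 mg/mL, 10 μM substrate, 100 mM potassium phosphate pH 7.4, 37 °C, started with NADPH-regenerating system (1.3 mM NADP+, 3.3 mM glucose-6-phosphate, 3.3 mM MgCl2, 0.5 U/mL G6PDH); GSH 5 mM in trapping runs. Sampled 0 and 30 min, acetonitrile quench; abundance as UV peak area (330–340 nm) fraction of all drug-related components by HPLC/UV/MS.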

Rattus norvegicus [8] = test: Plasma free concentration in Sprague-Dawley rat at 0.56 mg/kg, po after 1 to 3 hrs by LC/MS/MS analysis; type: ADME, organism-based; set-up: dose 0.56 mg/kg, route oral; conditions: in vivo
Rattus norvegicus [9] = test: Plasma free concentration in Sprague-Dawley rat at 3 mg/kg, po after 1 to 3 hrs by LC/MS/MS analysis; type: ADME, organism-based; set-up: dose 3 mg/kg, route oral; conditions: in vivo
[10] = Half life in Beagle dog at 2 mg/kg, iv by LC/MS/MS analysis; type: ADME, organism-based, Canis lupus familiaris; set-up: dose 2 mg/kg, route intravenous; conditions: in vivo
Summary of the method: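 Male beagle dogs (n = 4), 2 mg/kg iv in propylene glycol:ethanol 90:10 (v/v), 1 mL/kg infused over 5 min at 0.2 mL/kg/min; femoral vein blood at 0.17–24 h; plasma frozen at –20 °C, analysed by LC/MS/MS.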

`COC[C@H](C1CC1)n1cc(C#N)nc(Nc2cc(C)c(OC(F)F)nc2C)c1=O` showed an IC50 [1] of 0.86 nM, a remaining at 10 min, 3 µM [2] of 74% and a Cmax [3] of 860 nM. The bioavailability [4] was 31%, the AUC [5] was 8.8 µM·h and the solubility [6] was 3 µg/mL (≈ 7.4 µM). For the same compound, the remaining at 0.5 h, 10 µM [7] was 56%, the “Cp(f)” value (Rattus norvegicus [8]) was 0.84 nM and the “Cp(f)” value (Rattus norvegicus [9]) was 5 nM. For the same compound, the half-life [10] was 30 h.
